According to ChEMBL document CHEMBL4229364, “Structure-activity relationships of 2, 4-disubstituted pyrimidines as dual ERα/VEGFR-2 ligands with anti-breast cancer activity” (Eur J Med Chem, 2018):
Calls of active or inactive are those of the source. The calls are words filed in the database; no cut-off is given here.

What was measured:
[1] = system: Ishikawa; experiment: Antiproliferative activity against human Ishikawa cells after 48 hrs by MTT assay; assay type: functional, cell-based
Procedure, shortened: (§1)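 MTT assay. Cells were grown in RPMI1640 with 10% FBS and penicillin/streptomycin at 37°C, 5% CO2, seeded at 1×10^5/mL and rested 24 h. Compound was added at 4×10^-5 to 1×10^-6 mol/L for 48 h; controls received 1% DMSO. MTT (5 mg/mL) was added for 4 h in the dark and the formazan dissolved in DMSO. A490 was read and IC50 derived.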

[2] = system: MCF7; experiment: Antiproliferative activity against human MCF7 cells after 48 hrs by MTT assay; assay type: functional, cell-based; conditions: MCF7, 48 h; procedure, shortened: as §1
[3] = target: T1, Vascular endothelial growth factor receptor 2 (Homo sapiens, UniProt P35968); experiment: Inhibition of VEGFR2 (unknown origin) using TK substrate after 1 hr by HTRF assay
T1 sequence (P35968 whole entry): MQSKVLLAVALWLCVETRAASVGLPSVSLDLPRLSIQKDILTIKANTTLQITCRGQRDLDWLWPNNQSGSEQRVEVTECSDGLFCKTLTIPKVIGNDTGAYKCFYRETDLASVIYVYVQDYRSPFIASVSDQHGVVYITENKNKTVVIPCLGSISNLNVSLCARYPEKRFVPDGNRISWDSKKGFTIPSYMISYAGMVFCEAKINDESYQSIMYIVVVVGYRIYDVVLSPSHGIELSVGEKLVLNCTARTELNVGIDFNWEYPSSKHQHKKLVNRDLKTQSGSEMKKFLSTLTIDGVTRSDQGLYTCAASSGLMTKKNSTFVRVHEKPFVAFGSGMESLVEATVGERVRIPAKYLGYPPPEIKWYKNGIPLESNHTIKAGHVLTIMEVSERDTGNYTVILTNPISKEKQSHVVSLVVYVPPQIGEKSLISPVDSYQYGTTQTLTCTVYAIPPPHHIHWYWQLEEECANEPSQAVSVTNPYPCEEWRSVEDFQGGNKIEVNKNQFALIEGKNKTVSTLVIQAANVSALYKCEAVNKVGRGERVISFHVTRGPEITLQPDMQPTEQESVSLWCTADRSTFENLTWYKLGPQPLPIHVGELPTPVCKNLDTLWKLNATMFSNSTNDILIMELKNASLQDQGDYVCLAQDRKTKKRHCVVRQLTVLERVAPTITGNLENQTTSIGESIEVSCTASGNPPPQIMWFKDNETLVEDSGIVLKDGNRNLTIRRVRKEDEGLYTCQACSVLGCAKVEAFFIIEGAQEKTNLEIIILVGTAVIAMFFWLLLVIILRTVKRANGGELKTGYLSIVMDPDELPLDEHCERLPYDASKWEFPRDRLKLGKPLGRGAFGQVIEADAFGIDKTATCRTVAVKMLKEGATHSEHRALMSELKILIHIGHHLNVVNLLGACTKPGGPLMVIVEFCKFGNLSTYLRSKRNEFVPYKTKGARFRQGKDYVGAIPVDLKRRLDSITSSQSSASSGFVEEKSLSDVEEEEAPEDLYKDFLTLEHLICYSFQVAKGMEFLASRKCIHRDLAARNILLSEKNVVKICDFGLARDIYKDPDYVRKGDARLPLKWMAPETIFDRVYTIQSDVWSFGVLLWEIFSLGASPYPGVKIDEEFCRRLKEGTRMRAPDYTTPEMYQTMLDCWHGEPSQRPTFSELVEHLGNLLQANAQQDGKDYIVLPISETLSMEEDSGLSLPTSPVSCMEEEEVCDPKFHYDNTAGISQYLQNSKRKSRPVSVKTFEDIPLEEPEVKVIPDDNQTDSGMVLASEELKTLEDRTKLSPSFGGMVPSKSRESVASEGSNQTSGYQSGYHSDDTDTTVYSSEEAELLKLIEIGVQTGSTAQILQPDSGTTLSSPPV

[4] = target: T1, Vascular endothelial growth factor receptor 2; conditions: at 10 µM
[5] = system: HUVEC; experiment: Antiproliferative activity against HUVEC after 48 hrs by MTT assay; assay type: functional, cell-based; conditions: Homo sapiens; procedure, shortened: as §1
[6] = target: T2, Estrogen receptor (Homo sapiens, UniProt P03372); experiment: Displacement of Fluormone ES2 Green from full length human ER-alpha expressed in insect cells after 2 hrs by fluorescence polarization assay
T2 sequence (P03372 whole entry): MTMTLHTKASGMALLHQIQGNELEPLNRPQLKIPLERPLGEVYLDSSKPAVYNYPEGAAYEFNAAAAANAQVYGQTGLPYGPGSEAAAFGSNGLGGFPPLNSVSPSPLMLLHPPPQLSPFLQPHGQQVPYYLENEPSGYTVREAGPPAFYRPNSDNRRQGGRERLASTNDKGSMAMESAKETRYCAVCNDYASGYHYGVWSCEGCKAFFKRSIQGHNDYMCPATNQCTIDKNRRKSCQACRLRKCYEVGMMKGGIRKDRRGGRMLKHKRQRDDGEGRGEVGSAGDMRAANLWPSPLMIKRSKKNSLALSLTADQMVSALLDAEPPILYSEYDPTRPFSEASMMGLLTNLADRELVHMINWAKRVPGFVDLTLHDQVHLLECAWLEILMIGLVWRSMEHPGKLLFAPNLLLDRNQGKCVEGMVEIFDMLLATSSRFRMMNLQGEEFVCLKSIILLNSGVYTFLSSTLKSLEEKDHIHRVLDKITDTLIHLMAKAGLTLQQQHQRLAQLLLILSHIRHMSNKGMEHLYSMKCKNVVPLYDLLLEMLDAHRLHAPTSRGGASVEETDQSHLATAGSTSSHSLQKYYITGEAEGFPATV

[7] = system: Chorioallantoic membrane; experiment: In vivo antiangiogenic activity in chicken egg chorioallantoic membrane at 1 uM after 72 hrs; assay type: functional, organism-based; conditions: Gallus gallus
Procedure, shortened: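 Chick CAM assay. Fertilized eggs were incubated 7 days at 37°C, then a window of about 1 cm² was opened in the shell. […] Eggs were incubated a further 72 h at 37°C and 60% humidity. CAM was fixed in acetone/ethanol for 10 min and vessels imaged.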

IC50 [2] [µM]	IC50 [3] [nM]	inhibition [4] [%]	IC50 [6] [µM]	SMILES	IC50 [1] [µM]	IC50 [5] [µM]	Activity [7]
8.59	67	90.3		CCN(CC)CCOc1ccc(Nc2nc(-c3ccc(OC)cc3)nc(Cl)c2-c2ccccc2)cc1	9.98	4.34	
7.56	> 1000	50.9		COc1ccc(-c2nc(Cl)c(-c3ccccc3)c(Nc3ccc(OCCN(C)C)cc3)n2)cc1	6.34	14.2	
33.1	> 1000	68.5	3.42	CN(C)CCOc1ccc(Nc2nc(-c3ccc(O)cc3)nc(Cl)c2-c2ccccc2)cc1	37.1	13.8	
35.6	> 1000	76.9		CCN(CC)CCOc1ccc(Nc2nc(-c3ccc(O)cc3)nc(Cl)c2-c2ccccc2)cc1	12	8.81	

The next lines start with the molecule.

SMILES	IC50 [2] [µM]	IC50 [3] [nM]	inhibition [4] [%]	IC50 [6] [µM]	IC50 [1] [µM]	IC50 [5] [µM]	Activity [7]
O=C(c1ccc(OCCN2CCCCC2)cc1)c1c(-c2ccc(O)cc2)sc2cc(O)ccc12 [RALOXIFENE]	13.2				24.4		
COc1ccc(-c2nc(Cl)cc(Oc3ccc(OCCN(C)C)cc3)n2)cc1	> 40	> 1000	61.2	5.96	> 40	> 40	
COc1ccc(-c2nc(Cl)c(-c3ccccc3)c(Nc3ccc(OCCN4CCCC4)cc3)n2)cc1	7.84	> 1000	49.4		3.81	5.02	
COc1ccc(-c2nc(Cl)cc(Nc3ccc(OCCN(C)C)cc3)n2)cc1	3.54	> 1000	40		5.67	6.31	
CCN(CC)CCNC(=O)c1c(C)[nH]c(/C=C2\C(=O)Nc3ccc(F)cc32)c1C [SUNITINIB]						6.36	Active
COc1ccc(-c2nc(Cl)c(-c3ccccc3)c(Oc3ccc(OCCN4CCCC4)cc3)n2)cc1	32.4	> 1000	75.3	2.17	14.1	10.6	
COc1ccc(-c2nc(Cl)c(-c3ccccc3)c(Oc3ccc(OCCN(C)C)cc3)n2)cc1	21.8	101	90.9		17.7	11.7	
CCN(CC)CCOc1ccc(Oc2nc(-c3ccc(OC)cc3)nc(Cl)c2-c2ccccc2)cc1	> 40	> 1000	60.2		23.5	15.1	
